ChEMBL document CHEMBL1145839, “N-(3-acyloxy-2-benzylpropyl)-N'-[4-(methylsulfonylamino)benzyl]thiourea analogues: novel potent and high affinity antagonists and partial antagonists of the vanilloid receptor” (J Med Chem, 2003)
Activity calls are given as the source filed them. No cut-off for these calls is given here.

Assays:
[1] = biological target: T1, Transient receptor potential cation channel subfamily V member 1 (Rattus norvegicus, UniProt O35433); assay: In vitro binding affinity towards Rat Vanilloid receptor 1 (VR1) by [3H]RTX displacement.
Summary of the method: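 Rat VR1 stably expressed in tet-off CHO cells; cells grown without antibiotic for 48 h, trypsin-harvested, pelleted and stored at -20 °C. About 5×10^5 cells incubated with 50-100 pM [3H]RTX plus competitor in DPBS (Ca2+/Mg2+) with 0.25 mg/mL BSA, 60 min at 37 °C. Nonspecific binding taken with 100 nM unlabeled RTX.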

[2] = biological target: T1, Transient receptor potential cation channel subfamily V member 1; assay: (§1) In vitro [Ca2+] influx relative to capsaicin by Rat Vanilloid receptor (VR1) expressing CHO cells; assay type: functional, cell-based
[3] = biological target: Transient receptor potential cation channel subfamily V member 1 (Rattus norvegicus) (UniProt O35433); assay: as §1; assay type: functional, cell-based; details: concentration not given here
[4] = biological target: T1, Transient receptor potential cation channel subfamily V member 1; assay: Inhibition of capsaicin-induced [Ca2+] uptake by Rat Vanilloid receptor 1 (VR1) expressing CHO cells; assay type: cell-based
[5] = biological target: Transient receptor potential cation channel subfamily V member 1 (Rattus norvegicus) (UniProt O35433); assay: Inhibition of capsaicin-induced [Ca2+] uptake by Rat Vanilloid receptor 1 (VR1) expressing CHO cells (ineffective); assay type: functional, cell-based
[6] = biological target: Transient receptor potential cation channel subfamily V member 1 (Rattus norvegicus) (UniProt O35433); details: CHO
[7] = biological target: T1, Transient receptor potential cation channel subfamily V member 1; assay: In vitro binding to Rat Vanilloid receptor 1 (VR1) expressing CHO cells compared to capsaicin; assay type: cell-based
Summary of the method: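 Tet-off CHO cells stably expressing rat VR1, induced by 48 h culture without tetracycline, harvested with trypsin/EDTA, pelleted and stored at -20 °C. About 5×10^5 cells per tube incubated 60 min at 37 °C with 50-100 pM [3H]RTX, a range of competitor concentrations and 0.25 mg/mL BSA in DPBS with Ca2+/Mg2+. Nonspecific binding measured with 100 nM unlabeled RTX. α-glycoprotein added after incubation, membranes pelleted, scintillation counting. Ki from Hill fit; at least three experiments.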

[8] = biological target: Transient receptor potential cation channel subfamily V member 1 (Rattus norvegicus) (UniProt O35433); assay: Displacement of [3H]RTX binding to Rat Vanilloid receptor 1 (VR1) at 10 uM

Sequence of Transient receptor potential cation channel subfamily V member 1 (Rattus norvegicus) (O35433 whole entry): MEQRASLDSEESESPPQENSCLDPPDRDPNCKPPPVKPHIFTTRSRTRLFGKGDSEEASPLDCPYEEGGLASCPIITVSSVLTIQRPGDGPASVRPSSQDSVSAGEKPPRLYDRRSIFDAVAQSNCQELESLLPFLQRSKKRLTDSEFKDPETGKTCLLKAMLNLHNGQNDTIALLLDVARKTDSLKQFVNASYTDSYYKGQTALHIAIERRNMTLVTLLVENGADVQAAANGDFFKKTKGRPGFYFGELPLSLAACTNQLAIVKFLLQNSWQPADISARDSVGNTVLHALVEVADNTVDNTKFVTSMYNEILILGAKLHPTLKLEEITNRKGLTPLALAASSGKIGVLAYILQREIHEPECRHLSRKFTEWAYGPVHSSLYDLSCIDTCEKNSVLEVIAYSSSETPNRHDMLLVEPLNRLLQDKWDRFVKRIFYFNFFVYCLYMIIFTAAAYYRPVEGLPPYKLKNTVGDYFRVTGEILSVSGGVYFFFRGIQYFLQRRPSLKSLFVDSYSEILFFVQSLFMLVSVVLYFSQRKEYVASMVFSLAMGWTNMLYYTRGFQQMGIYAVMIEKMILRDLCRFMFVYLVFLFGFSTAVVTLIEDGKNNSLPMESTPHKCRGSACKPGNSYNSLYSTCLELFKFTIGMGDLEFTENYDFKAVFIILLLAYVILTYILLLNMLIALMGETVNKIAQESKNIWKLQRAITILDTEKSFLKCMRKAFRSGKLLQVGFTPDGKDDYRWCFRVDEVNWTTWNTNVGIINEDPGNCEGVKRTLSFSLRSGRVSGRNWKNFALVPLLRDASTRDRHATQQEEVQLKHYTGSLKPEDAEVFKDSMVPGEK
T1 sequence (O35433 whole entry): as above

For `CC(=O)Nc1ccc(CNC(=S)NCC(COC(=O)C(C)(C)C)Cc2ccc(C)c(C)c2)cc1` (stereo unspecified), the Ki [1] was 1700 nM and the EC50 [2] was 450 nM.

`Cc1ccc(CC(CN/C(S)=N/Cc2ccc(NS(C)(=O)=O)cc2)COC(=O)C(C)(C)C)cc1C` (stereo unspecified) gave an inhibition [3] of 7%.

In the case of `Cc1ccc(CC(CN/C(S)=N/Cc2ccc(NS(=O)(=O)C(C)C)cc2)COC(=O)C(C)(C)C)cc1C` (stereo unspecified), the Ki [1] is reported as 227 nM and the EC50 [2] is reported as 790 nM.

Work on `Cc1ccc(CC(CNC(=S)NCc2ccc(NS(C)(=O)=O)cc2)COC(=O)C(C)(C)C)cc1C` (stereo unspecified) yielded a Ki [1] of 29.3 nM and a Ki [4] of 67 nM.

`Cc1ccc(CC(CNC(=S)NCc2ccc(NS(C)(=O)=O)c(F)c2)COC(=O)C(C)(C)C)cc1C` (stereo unspecified) gave a Ki [1] of 54 nM and a Ki [4] of 7.8 nM.

For `CC(C)(C)c1ccc(CC(CNC(=S)NCc2ccc(NS(C)(=O)=O)cc2)COC(=O)c2ccccc2)cc1` (stereo unspecified), the Ki [1] was 239 nM and the EC50 [2] was 2790 nM.

For `COc1cc(CNC(=S)NCC(COC(=O)C(C)(C)C)Cc2ccc(C(C)(C)C)cc2)ccc1O` (stereo unspecified), the NE [5] was “inactive” and the EC50 [2] was 2.83 nM.

Compound `Cc1ccc(CC(CNC(=S)NCc2ccc(NC(=O)C(C)C)cc2)COC(=O)C(C)(C)C)cc1C` (stereo unspecified) has a Ki [1] of 2600 nM and an EC50 [2] of 1140 nM.

For `Oc1cc2c(cc1O)CN(C(=S)NCCc1ccc(Cl)cc1)CCC2`, the NE [6] was “inactive”.

`Cc1ccc(CC(CN/C(S)=N/Cc2cccc(NS(C)(=O)=O)c2)COC(=O)C(C)(C)C)cc1C` (stereo unspecified) gave a Ki [1] of 355 nM and an EC50 [2] of 990 nM.

`CC(C)(C)C(=O)OCC(C/N=C(\S)NCc1ccc(NS(C)(=O)=O)cc1)Cc1ccc(C(C)(C)C)cc1` (stereo unspecified) showed a Ki [1] of 64 nM and a Ki [4] of 86 nM.

Work on `Cc1ccc(CC(CNC(=S)NCc2ccc(CNS(C)(=O)=O)cc2)COC(=O)C(C)(C)C)cc1C` (stereo unspecified) yielded a Ki [1] of 3000 nM and an EC50 [2] of 1700 nM.

`Cc1ccc(CC(CN/C(S)=N/Cc2ccc(NS(C)(=O)=O)cc2)COC(=O)c2ccccc2)cc1C` (stereo unspecified) showed an EC50 [2] of 1730 nM.

With `CCS(=O)(=O)Nc1ccc(C/N=C(\S)NCC(COC(=O)C(C)(C)C)Cc2ccc(C)c(C)c2)cc1` (stereo unspecified) the Ki [1] was 108 nM and the Ki [4] was 309 nM.

`C=C(C)[C@]12C[C@@H](C)[C@@]34O[C@](Cc5ccccc5)(O[C@@H]1[C@@H]3C=C(COC(=O)Cc1ccc(O)c(OC)c1)C[C@]1(O)C(=O)C(C)=C[C@@H]41)O2` [RESINIFERATOXIN] was tested, and the Ki [7] was 0.13 nM.

For `COc1cc(CNC(=S)NCC(COC(=O)C(C)(C)C)Cc2ccc(C)c(C)c2)ccc1O` (stereo unspecified), the NE [5] was “inactive” and the EC50 [2] was 1.97 nM.

Work on `COc1cc(C/N=C(\S)NCC(COC(=O)c2ccccc2)Cc2ccc(C(C)(C)C)cc2)ccc1NS(C)(=O)=O` (stereo unspecified) yielded a Ki [1] of 77.2 nM and an EC50 [2] of 252 nM.

`COc1cc(C/N=C(\S)NCC(COC(=O)C(C)(C)C)Cc2ccc(C)c(C)c2)ccc1NS(C)(=O)=O` (stereo unspecified) showed a Ki [1] of 49 nM and an EC50 [2] of 22 nM.

In the case of `CCCS(=O)(=O)Nc1ccc(C/N=C(\S)NCC(COC(=O)C(C)(C)C)Cc2ccc(C)c(C)c2)cc1` (stereo unspecified), the Ki [1] is reported as 313 nM and the Ki [4] is reported as 940 nM.

`Cc1ccc(CC(CN/C(S)=N/Cc2ccc(NS(=O)(=O)c3ccccc3)cc2)COC(=O)C(C)(C)C)cc1C` (stereo unspecified) was tested, and the Ki [1] was 2500 nM and the NE [5] was “inactive”.

In the case of `COc1cc(CNC(=S)NCC(COC(=O)c2ccccc2)Cc2ccc(C)c(C)c2)ccc1NS(C)(=O)=O` (stereo unspecified), the Ki [1] is reported as 148 nM and the EC50 [2] is reported as 166 nM.

In the case of `COc1cc(CNC(=O)CCCC/C=C/C(C)C)ccc1O`, the NE [5] is reported as “inactive”.

In the case of `Cc1ccc(CC(CN/C(S)=N/Cc2ccc(NS(=O)(=O)C(F)(F)F)cc2)COC(=O)C(C)(C)C)cc1C` (stereo unspecified), the NE [5] is reported as “inactive” and the inhibition [8] is reported as 15.5%.
